Test results reported in article PMC9907348 (Molecular Pharmaceutics, 2023).

Assay: Intravital two-photon microscopy of renal disposition
Format: in vivo, Munich Wistar Frömter rats
Details: rat; for course of subapical brush border fluorescence / vascular fluorescence after infusion: single iv bolus ∼300 μg/kg; for course of subapical brush border fluorescence: infusion movie ∼2 min 10 s to 300 s
Summary of the method: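 Munich Wistar Frömter rats (9–12 weeks), fed ad libitum, with temperature monitored. Outer-cortex glomeruli with visible S1 proximal tubule openings were marked before a bolus of TAMRA- or TAMRA/QSY7-labelled peptide via an indwelling jugular line. 40 kDa FITC-dextran outlined the brush border. Two-photon excitation was at 800 nm (2.0% transmissivity), imaging for ~60 min. Fluorescence was measured over capillary-loop and subapical brush border regions.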

[1] = iv, intravital two-photon microscopy
[2] = intravital two-photon microscopy
[3] = iv, postinjection, 40 kDa FITC-dextran given just before

Substance | glomerular filtration [1] | proximal tubule (PTEC) binding and endocytosis [1] | course of subapical brush border fluorescence | vascular fluorescence after infusion [2] | time at which fluorescence was detected within apical vesicular arrangements [3] [s] | time at which fluorescence within apical vesicular arrangements became marked [3] [s]
5-TAMRA exenatide [TAMRA-Ex] | rapid glomerular filtration | rapid and extensive proximal tubule binding and endocytosis | rapid appearance | immediate and pronounced detection of fluorescence | – | –
5-TAMRA-QSY7 exenatide [FRET-Ex] | – | – | protracted linear increase | virtually undetectable | ≤ 80 | ≤ 200
